Screens from PubChem.
MT stabilizer: stabilizes microtubules in HeLa cells; % tubulin-high responders, % at 10 µM; AID 2205; actives 0.83% (n = 200,000); HeLa tubulin immunostaining HCS, 24 h; share of cells brighter than vehicle mean+2SD;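 active = plate Z-score above 3 for both tubulin-high and condensed-nucleus cell shares, with cell loss under 80%, at 10 µM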;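 note: anti alpha tubulin signal scored within the nucleus-defined area of each cell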
bCat nuc transl: modulators of beta-catenin nuclear translocation; nuclear translocation activity, % at 5 µM; actives 0.3% (n = 190,000); AID 1665; HeLa beta-catenin nuclear translocation, immunofluorescence imaging;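 active = nuclear translocation activity above 50% at 5 µM, with a well cell count of 50 or more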;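 note: per-cell ratio of nuclear to cytoplasmic median beta-catenin stain intensity; plate controls were DMSO negative control for no effect and GSK-3 inhibitor IX positive control for full effect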
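Test system: human HeLa cells, native beta-catenin. Compound dosing: 5 µM primary single dose, 0.1% DMSO, 0.02–20 µM confirmation series. Incubation: compound exposure 24 h at 37°C. Detection: beta-catenin immunostaining with DAPI counterstain, 20x imaging, 6 fields/well. Read-out basis: Nuclear/cytoplasmic beta-catenin signal ratio, % activation.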
Lmaj promast: Leishmania major promastigote growth inhibition. AID 1063. inhibition, % at 10 µM. Leishmania major promastigotes, resazurin fluorescence viability. actives 9% (n = 200,000); in the data active = inhibition above about 50%;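 note: promastigotes grown with compound for 44 hours at 28 °C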
HSV replic up: HSV replication enhancement. HSV replication augmentation in cells, fold increase. maximum fold increase. actives 0.005% (n = 220,000); in the data active = maximum fold increase above about 1.5; tested in PC3 cells
Dynein cargo inh: blocks dynein driven cargo transport along microtubules | 3617.4 mouse cells, GR-EGFP nuclear translocation imaging; test concentration mostly 20 µM; stimulated with dexamethasone, 1 µM; stronger effect = lower value | z-score, hits read low | actives 0.47% (n = 220,000) | AID 1381;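 active = plate z-score of nuclear minus cytoplasmic receptor signal below a set negative limit, without overly bright fluorescence or cell loss, cut at about -3.5 in these data, passing the limit was not always enough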;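 note: z-score of nuclear minus cytoplasmic ring GR-EGFP intensity difference per well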
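Buffer or medium: tetracycline-free induction medium containing charcoal-stripped FBS / Reagent: dexamethasone agonist, 1.0 µM final, for 30 min / Technique: automated 10x imaging of fixed Hoechst-stained cells / Times: induction 48 h, compound 1 h, agonist 30 min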
* = called active by the depositor; i = inactive; ? = inconclusive; / = no result shown. Only some compounds are listed: those with a hit (about 8.9% of all), similar ones and a draw of the others.

SMILES	MT stabilizer	bCat nuc transl	Lmaj promast	HSV replic up	Dynein cargo inh
CCN1C(c2ccccc2)=C(c2ccccc2)S/C1=C\C=C1/SC(=S)N(C)C1=O	37.9	/	8.1	i	0.0715
CC(=O)Nc1nc2ccccc2n1Cc1ccccc1C	2.3	-0.6	96.3*	i	0.0292
O=C(N/N=C/C=C/c1ccc([N+](=O)[O-])cc1)c1cccs1	3.1	3.3	-6.1	i	0.0288
CN=c1scc(C)n1/N=C/c1ccc(O)c(O)c1O	1.6	/	-4.0	i	-0.513
COc1ccc(-c2[nH]c(-c3cc(OC)c4c(c3)OCO4)nc2-c2ccccc2)cc1	4.5	-1.6	89.1*	i	-0.711
CCS(=O)(=O)NCC(c1cccnc1)N1CCN(c2ccc(F)cc2)CC1 (stereo unspecified)	2.8	-1.5	69.2*	i	2.27
O=C(NCCc1c[nH]c2ccccc12)c1cnc2sccn2c1=O	3.7	/	-7.2	i	-1.33
Cc1cc(C(=O)C(=O)N(C)C)c(C)n1-c1ccc(Cl)c(Cl)c1	5.7	0.2	19.2	i	1.2
c1ccc(-n2nnnc2SCc2cccc(CSc3nnnn3-c3ccccc3)n2)cc1	3.6	-1.3	34.1	i	0.969
O=C(N/N=C/c1cccnc1)c1cc(-c2cccs2)nc2ccccc12	8.2	/	14.8	i	0.772
O=C(c1ccc2c(c1)N(Cc1cccc(Cl)c1)C(=O)c1ccccc1S2(=O)=O)N1CCN(c2ccccn2)CC1	2.7	11.3	97.5*	i	0.512
COc1cc(/C=C2/CCc3ccccc3C2=O)cc(OC)c1OC	6.0	4.0	55.2*	i	-0.709
COc1ccc(NC(=O)N(Cc2cccnc2)Cc2ccccc2Cl)c(OC)c1	6.8	/	46.4	i	-0.437
Fc1ccc2[nH]c3c(N4CCN(c5ccccc5)CC4)ncnc3c2c1	2.6	-0.3	21.7	i	0.0799
C/C(CC(C)(C)C1CCCCC1)=N\NC(N)=S	1.9	/	100.5*	i	2.43
Clc1ccc2c(N/N=C/c3ccc(Br)cc3)ccnc2c1	2.1	-0.9	100.2*	i	-0.0681
COC(=O)c1ccccc1NC(=O)CSc1nc(NC(=O)c2ccccc2)c2c(C)c(C)oc2n1	2.4	-1.3	-0.7	i	-0.16
CCOc1c2ccc(C(=O)NCc3ccccc3OC)cc2nn1CC	2.5	1.1	-3.2	i	-0.273
CCCCCCNC(=O)CC(NS(=O)(=O)c1ccc(OC)cc1)C(C)C (stereo unspecified)	7.5	-1.3	2.9	i	0.716
CCCC(=O)C1C(=O)CC(CC(C)SCC)CC1=O (stereo unspecified)	2.3	/	-3.8	i	-0.308
O=[N+]([O-])c1ccc(/C=N/Nc2nc(NCc3ccccc3)nc(N3CCOCC3)n2)cc1	3.7	0.6	7.5	i	0.221
Cc1ccc(C)c(N2C(=O)c3ccc(C(=O)OCC(=O)c4c(N)n(C)c(=O)n(C)c4=O)cc3C2=O)c1	1.9	-0.8	50.7*	i	0.702
Nc1ccc(-n2nc(C(F)(F)F)cc2C(F)(F)F)cc1	/	0.9	/	i	-0.572
Cc1ccc(OCCCCN2CCCC(C)C2)c([N+](=O)[O-])c1 (stereo unspecified)	1.3	-0.7	86.4*	i	1.18
O=C(Cc1ccccc1)N1CCCC(c2nc(-c3ccc(S(=O)(=O)N4CCCC4)cc3)no2)C1 (stereo unspecified)	1.0	/	98.8*	i	0.653
SMILES	MT stabilizer	bCat nuc transl	Lmaj promast	HSV replic up	Dynein cargo inh
Cc1cccc(CSCCNC(=O)Nc2ccccc2)c1	3.8	/	46.9	i	-0.696
CC(/C=C/c1ccccc1)=N\NC(=O)c1ccc2c(c1)OCCO2	1.8	2.2	-1.9	/	0.854
Oc1ccc(N2CCN(c3ncnc4sc(-c5ccccc5)cc34)CC2)cc1	4.0	3.4	61.9*	i	-0.597
Cc1nn(-c2ccc(F)cc2)c(C)c1CN1CCN(CCC(C)C)C(CCO)C1 (stereo unspecified)	5.1	-4.4	54.8*	i	-0.362
O=C(O)c1cccc(COc2ccc(CO)cc2Cl)c1	/	-0.2	/	i	/
Cc1cc(OCC(=O)c2ccc(C(F)(F)F)cc2)n2cnnc2n1	/	0.0	/	i	-0.0756
N#CC1(Cc2ccccc2)c2ccccc2C=CN1C(=O)c1ccccc1 (stereo unspecified)	1.4	0.7	82.2*	i	-0.0781
CN1CCc2c(sc3c2C(=O)NC(c2cccs2)N3)C1 (stereo unspecified)	4.2	2.2	5.4	?	-0.00803
COC(=O)c1cccc(NC(=O)Nc2ccc(Cl)c(Cl)c2)c1	0.9	-1.0	87.1*	i	-0.545
